From ChEMBL document CHEMBL4152264, “Design, synthesis, antiproliferative activity and docking studies of quinazoline derivatives bearing 2,3-dihydro-indole or 1,2,3,4-tetrahydroquinoline as potential EGFR inhibitors” (Eur J Med Chem, 2018) come the findings set out here.

One data set deals with A549. As to the kind of experiment: Antiproliferative activity against human A549 cells after 72 hrs by MTT assay. The data set is classed as functional, cell-based. To be noted: A549, 72 h.
A short description of data set [1]: Solubility of the compound in water. The data set is classed as physicochemical. The settings on record: buffer.
Another data set has as its system MCF7. Description: Antiproliferative activity against human MCF7 cells after 72 hrs by MTT assay. The data set is classed as functional, cell-based. To be noted: MCF7, 72 h. A general note: Tetrazolium dyes change colour on reduction, which living cells bring about.
A further data set deals with PC-3. Description: Antiproliferative activity against human PC3 cells after 72 hrs by MTT assay. The settings on record: PC-3, 72 h. It is filed as functional, cell-based. The gist of the method:
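Cells grown in MEM with 10% FBS. About 4×10³ cells per well seeded and incubated 24 h at 37 °C, 5% CO₂. Compounds added at indicated final concentrations for 72 h. MTT at 5 µg/mL final for 4 h at 37 °C. Formazan dissolved in DMSO, absorbance read at 492 nm with 630 nm reference. Tested three times; IC50 is the mean of two determinations.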

For orientation: IC50 means the concentration at which inhibition is half-maximal. A lower IC50 goes with inhibition by little substance. For `CC(C)/C=C/C(=O)Nc1cc2c(N3CCCc4ccccc43)ncnc2cc1O[C@@H]1CCOC1`, the half-inhibitory concentration (IC50) turned out to be 6.82 µM in the data set with A549, 4.68 µM in the data set with MCF7 and 8.51 µM in the data set on PC-3. Moreover, the solubility entry in data set [1] is recorded as “Insoluble”.

Consider `CCN(CC)C/C=C/C(=O)Nc1cc2c(N3CCCc4ccccc43)ncnc2cc1O[C@@H]1CCOC1`, for which the IC50 with A549 came to 5.65 µM; in the data set on MCF7, 3.87 µM; in the data set with PC-3 it was 4.27 µM.

As to `O=C(/C=C/CN1CCCC1)Nc1cc2c(N3CCCc4ccccc43)ncnc2cc1O[C@@H]1CCOC1`, the half-inhibitory concentration (IC50) in the data set with A549 was 6.51 µM; in the data set with MCF7 it was 4.25 µM; in the data set on PC-3, 5.78 µM.

Take `CC(C)=CC(=O)Nc1cc2c(N3CCCc4ccccc43)ncnc2cc1O[C@@H]1CCOC1`: the concentration for half-maximal inhibition (IC50) with A549 was 7.91 µM; with MCF7, 11.1 µM; with PC-3, 9.02 µM. The solubility entry in data set [1] is on record as “Insoluble”.

Regarding `COc1cc2ncnc(N3CCc4ccccc43)c2cc1NC(=O)/C=C/CN1CCN(C)CC1`, the IC50 in the data set on A549 was 5.36 µM; in the data set on MCF7 it was 6.43 µM; in the data set with PC-3, 9.18 µM.

As for `CCC/C=C/C(=O)Nc1cc2c(N3CCc4ccccc43)ncnc2cc1OC`, the results for the IC50 in the data set with A549, with MCF7 and in the data set with PC-3 were 2.92 µM, 3.16 µM and 4.24 µM, respectively. Also, the solubility entry in data set [1] was “Insoluble”.

On to `CCN(CC)C/C=C/C(=O)Nc1cc2c(N3CCc4ccccc43)ncnc2cc1O[C@@H]1CCOC1`, for which the values for the half-inhibitory concentration (IC50) with A549, in the data set on MCF7 and in the data set on PC-3 were 5.22 µM, 4.98 µM and 5.78 µM, respectively.

As to `O=C(/C=C/CN1CCCCC1)Nc1cc2c(N3CCc4ccccc43)ncnc2cc1O[C@@H]1CCOC1`, the concentration for half-maximal inhibition (IC50) was 4.66 µM in the data set with A549, 1.89 µM with MCF7 and 4.51 µM in the data set with PC-3.

For `CN1CCN(C/C=C/C(=O)Nc2cc3c(N4CCCc5ccccc54)ncnc3cc2O[C@@H]2CCOC2)CC1`, the IC50 in the data set with A549 was 5.87 µM; in the data set with MCF7, 7.18 µM; in the data set with PC-3, 9.45 µM.

On to `CCN(CC)C/C=C/C(=O)Nc1cc2c(N3CCCc4ccccc43)ncnc2cc1OC`, for which the half-inhibitory concentration (IC50) is 6.41 µM in the data set with A549, 5.31 µM with MCF7 and 6.89 µM with PC-3.

In the case of `CCN(CC)C/C=C/C(=O)Nc1cc2c(N3CCc4ccccc43)ncnc2cc1OC`, the IC50 was found to be 1.69 µM with A549, 1.99 µM in the data set with MCF7 and 3.69 µM in the data set with PC-3.

Take `CC(C)=CC(=O)Nc1cc2c(N3CCc4ccccc43)ncnc2cc1O[C@@H]1CCOC1`: the 50% inhibitory concentration (IC50) was 3.67 µM with A549, 15.7 µM in the data set with MCF7 and 4.62 µM in the data set on PC-3. The solubility entry in data set [1] is given as “Insoluble”.

On to `CC/C=C/C(=O)Nc1cc2c(N3CCc4ccccc43)ncnc2cc1O[C@@H]1CCOC1`, for which the 50% inhibitory concentration (IC50) is 10.9 µM with A549, 8.84 µM with MCF7 and 9.59 µM with PC-3. In addition, in data set [1], the solubility result is listed as “Insoluble”.

For the compound `COc1cc2ncnc(N3CCCc4ccccc43)c2cc1NC(=O)/C=C/CN1CCN(C)CC1`, the IC50 in the data set on A549 turned out to be 7.83 µM; in the data set on MCF7, 8.56 µM; in the data set with PC-3, 6.26 µM.

As to `CCC/C=C/C(=O)Nc1cc2c(N3CCCc4ccccc43)ncnc2cc1O[C@@H]1CCOC1`, the IC50 turned out to be 7.32 µM in the data set with A549, 4.23 µM in the data set with MCF7 and 11.8 µM in the data set with PC-3. In addition, the solubility entry in data set [1] was “Insoluble”.

For `COc1cc2ncnc(N3CCCc4ccccc43)c2cc1NC(=O)/C=C/CN1CCCC1`, the 50% inhibitory concentration (IC50) is 2.23 µM with A549, 3.19 µM with MCF7 and 1.74 µM in the data set on PC-3.

Take `C=CC(=O)Nc1cc2c(N3CCc4ccccc43)ncnc2cc1O[C@@H]1CCOC1`: the half-inhibitory concentration (IC50) in the data set with A549 was 9.32 µM; with MCF7, 5.95 µM; in the data set on PC-3 it was 2.71 µM. Moreover, in data set [1], the solubility entry was “Insoluble”.

Regarding `COc1cc2ncnc(N3CCCc4ccccc43)c2cc1NC(=O)C=C(C)C`, the half-inhibitory concentration (IC50) turned out to be 5.41 µM in the data set with A549, 6.87 µM with MCF7 and 6.13 µM in the data set on PC-3. Moreover, the solubility entry in data set [1] is “Insoluble”.

As to `CN(C)C/C=C/C(=O)Nc1cc2c(N3CCCc4ccccc43)ncnc2cc1O[C@@H]1CCOC1`, the results for the IC50 in the data set on A549, in the data set on MCF7 and with PC-3 were 2.32 µM, 2.85 µM and 4.17 µM, respectively.

Take `C/C=C/C(=O)Nc1cc2c(N3CCc4ccccc43)ncnc2cc1OC`: the half-maximal inhibitory concentration (IC50) in the data set on A549 was found to be 8.29 µM; in the data set with MCF7, 4.03 µM; with PC-3 it was 8.12 µM. Also, in data set [1], the solubility result was “Insoluble”.

`C=C(C)C(=O)Nc1cc2c(N3CCc4ccccc43)ncnc2cc1OC`: the half-inhibitory concentration (IC50) in the data set with A549 is 7.32 µM; in the data set with MCF7 it was 11.1 µM; in the data set on PC-3 it was 4.83 µM. Also, in data set [1], the solubility result was “Insoluble”.

With `COc1cc2ncnc(N3CCCc4ccccc43)c2cc1NC(=O)/C=C/CN1CCC(CO)CC1`, the IC50 was determined as 6.97 µM in the data set with A549, 5.74 µM in the data set on MCF7 and 7.15 µM with PC-3.

For the compound `C/C=C/C(=O)Nc1cc2c(N3CCCc4ccccc43)ncnc2cc1O[C@@H]1CCOC1`, the concentration for half-maximal inhibition (IC50) stood at 10.8 µM in the data set on A549, 5.93 µM in the data set on MCF7 and 9.35 µM with PC-3. For the same compound, the solubility entry in data set [1] was “Insoluble”.

On to `COc1cc2ncnc(N3CCc4ccccc43)c2cc1NC(=O)/C=C/CN1CCOCC1`, for which the half-maximal inhibitory concentration (IC50) in the data set with A549 turned out to be 9.25 µM; with MCF7 it was 8.45 µM; in the data set on PC-3 it was 8.29 µM.

In the case of `C=C(C)C(=O)Nc1cc2c(N3CCc4ccccc43)ncnc2cc1O[C@@H]1CCOC1`, the IC50 with A549 worked out at 16.6 µM; in the data set on MCF7, 14.7 µM; in the data set with PC-3, 4.91 µM. Also, the solubility entry in data set [1] is listed as “Insoluble”.

Turning to `CC/C=C/C(=O)Nc1cc2c(N3CCCc4ccccc43)ncnc2cc1OC`, the IC50 is 5.03 µM with A549, 2.87 µM with MCF7 and 6.31 µM in the data set on PC-3. Moreover, the solubility result in data set [1] was “Insoluble”.

For `CC/C=C/C(=O)Nc1cc2c(N3CCCc4ccccc43)ncnc2cc1O[C@@H]1CCOC1`, the values for the half-inhibitory concentration (IC50) in the data set with A549, with MCF7 and with PC-3 were 14.1 µM, 14.4 µM and 14.3 µM, respectively. In data set [1], the solubility result is given as “Insoluble”.

Consider `O=C(/C=C/CN1CCC(CO)CC1)Nc1cc2c(N3CCc4ccccc43)ncnc2cc1O[C@@H]1CCOC1`, for which the IC50 in the data set with A549 stood at 3.67 µM; in the data set on MCF7, 4.69 µM; with PC-3, 3.31 µM.

Consider `O=C(/C=C/CN1CCC(CO)CC1)Nc1cc2c(N3CCCc4ccccc43)ncnc2cc1O[C@@H]1CCOC1`, for which the IC50 in the data set on A549 was found to be 5.3 µM; in the data set with MCF7 it was 4.96 µM; in the data set on PC-3 it was 5.46 µM.

In the case of `COc1cc2ncnc(N3CCCc4ccccc43)c2cc1NC(=O)/C=C/CN1CCCCC1`, the IC50 stood at 2.88 µM with A549, 3.93 µM in the data set on MCF7 and 5.78 µM in the data set on PC-3.

As for `O=C(/C=C/CN1CCCC1)Nc1cc2c(N3CCc4ccccc43)ncnc2cc1O[C@@H]1CCOC1`, the concentration for half-maximal inhibition (IC50) in the data set with A549 was determined as 2.23 µM; in the data set with MCF7 it was 2.31 µM; in the data set on PC-3, 1.51 µM.

For the compound `CN1CCN(C/C=C/C(=O)Nc2cc3c(N4CCc5ccccc54)ncnc3cc2O[C@@H]2CCOC2)CC1`, the IC50 turned out to be 6.09 µM with A549, 5.35 µM with MCF7 and 4.21 µM in the data set on PC-3.

`COc1cc2ncnc(N3CCc4ccccc43)c2cc1NC(=O)/C=C/CN(C)C`: the IC50 with A549 was 2.04 µM; with MCF7, 3.37 µM; with PC-3, 2.19 µM.

As for `O=C(/C=C/CN1CCCCC1)Nc1cc2c(N3CCCc4ccccc43)ncnc2cc1O[C@@H]1CCOC1`, the IC50 in the data set with A549 is 3.67 µM; with MCF7, 4.45 µM; with PC-3, 3.63 µM.
